Test results reported in ChEMBL document CHEMBL2311498, “Sulfonylureas have antifungal activity and are potent inhibitors of Candida albicans acetohydroxyacid synthase” (J Med Chem, 2013).
≈ marks a conversion by molar mass, not a printed value. Calls of active or inactive are those of the source. The rule behind the calls is not given here.

How the values were obtained:
[1] = Inhibition of Candida albicans acetohydroxyacid synthase catalytic domain expressed in Escherichia coli by colorimetric method
Outline: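 Catalytic subunit, His6-tagged, expressed in E. coli Rosetta and purified on Ni affinity resin with FAD present. Single-point colorimetric assay in 250 mM potassium phosphate pH 6.4 with 50 mM pyruvate, 10 mM MgCl2, 1 mM ThDP and 10 μM FAD, 30 °C for 30 min. Acid decarboxylation to acetoin, creatine/α-naphthol colour read at A525. Duplicates at 10–12 inhibitor levels, Ki from nonlinear fit, tight-binding equation where needed.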

[2] = system: Candida albicans; assay: Antifungal activity against Candida albicans after 72 hrs by broth microdilution method; format: functional
[3] = system: Candida albicans; assay: Antifungal activity against Candida albicans after 72 hrs by disk diffusion method; format: functional
Outline: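 Screened by disk diffusion: 10 μL of compound in DMSO applied to a disk on plates inoculated with yeast. Plates were incubated at 35 °C, and inhibition-zone diameters were measured at 24, 48 and 72 h against a DMSO control disk.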

[4] = system: Saccharomyces cerevisiae; assay: Antifungal activity against Saccharomyces cerevisiae after 72 hrs by broth microdilution assay; format: functional
Outline: (§1)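 Broth microdilution in YNB supplemented with 0.5% glucose and 100 mM ammonium sulfate, with compounds serially diluted from DMSO solutions. Inoculum came from single colonies of 48 h plates suspended in water, adjusted by 530 nm turbidity to 1 × 10^6 to 5 × 10^6 CFU/mL, then diluted to about 10^4 CFU/mL. Incubated at 35 °C with visual readings at 24, 48 and 72 h. MIC50/90 is the concentration giving 50%/90% growth inhibition; MIC50 is the mean of three measurements.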

[5] = Toxicity in po dosed rat; format: organism-based; details: in vivo
[6] = Toxicity in id dosed rabbit; format: organism-based, Oryctolagus cuniculus; details: in vivo
[7] = system: Candida albicans; assay: Antifungal activity against Candida albicans after 24 hrs by broth microdilution assay; format: functional; outline: as §1

SMILES | Ki ([1]; read-out: Ki) | MIC50 [2] | MIC90 [2] | also measured
COC(=O)c1ccccc1S(=O)(=O)NC(=O)Nc1nc(I)cc(OC)n1 | 3.9 nM | 1 µM (≈ 0.492 µg/mL) | 3.13 µM (≈ 1.54 µg/mL) | 
CCOC(=O)c1ccccc1S(=O)(=O)NC(=O)Nc1nc(Br)cc(OC)n1 | 4.1 nM | 0.7 µM (≈ 0.321 µg/mL) | 1.56 µM (≈ 0.716 µg/mL) | 
COc1cc(I)nc(NC(=O)NS(=O)(=O)c2ccccc2C(=O)OCCO)n1 | 15 nM | > 25 µM | > 25 µM | 
COc1cc(Cl)nc(NC(=O)NS(=O)(=O)c2ccccc2C(=O)OCCI)n1 | 1200 nM | > 25 µM | > 25 µM | 
COc1cc(Br)nc(NC(=O)NS(=O)(=O)c2ccccc2C(=O)OCCO[Si](C)(C)C(C)(C)C)n1 | 49.8 nM | > 25 µM | > 25 µM | 
CCOC(=O)c1ccccc1S(=O)(=O)NC(=O)Nc1nc(I)cc(OC)n1 | 3.8 nM | 0.6 µM (≈ 0.304 µg/mL) | 1.56 µM (≈ 0.79 µg/mL) | diameter of the inhibition zone (DIZ) [3]: 35 mm
COc1cc(Cl)nc(NC(=O)NS(=O)(=O)c2ccccc2C(=O)OCCO[Si](C)(C)C(C)(C)C)n1 |  | > 25 µM | > 25 µM | Ki [1]: Not Active
COC(=O)c1ccccc1S(=O)(=O)NC(=O)Nc1nc(C)cc(C)n1 [SULFOMETURON METHYL] | 634 nM | inactive |  | MIC50 [4]: 19.5 µM (≈ 7.11 µg/mL)
COc1cc(I)nc(NC(=O)NS(=O)(=O)c2ccccc2C(=O)OCCBr)n1 | 26 nM | 12 µM (≈ 7.02 µg/mL) | > 25 µM | 
COC(=O)c1ccccc1S(=O)(=O)NC(=O)Nc1nc(Cl)cc(OC)n1 | 7.1 nM | 3 µM (≈ 1.2 µg/mL) | 6.25 µM (≈ 2.51 µg/mL) | 
COc1cc(Cl)nc(NC(=O)NS(=O)(=O)c2ccccc2C(=O)OCCBr)n1 | 257 nM | > 25 µM | > 25 µM | 
CCOc1ccccc1OS(=O)(=O)NC(=O)Nc1nc(OC)cc(OC)n1 [ETHOXYSULFURON] | 20 nM | 2 µM (≈ 0.797 µg/mL) |  | MIC50 [4]: 13 µM (≈ 5.18 µg/mL); diameter of the inhibition zone (DIZ) [3]: 30 mm
COc1cc(I)nc(NC(=O)NS(=O)(=O)c2ccccc2C(=O)OCCCl)n1 | 13.3 nM | 4 µM (≈ 2.16 µg/mL) | 12.7 µM (≈ 6.87 µg/mL) | 
COc1cc(I)nc(NC(=O)NS(=O)(=O)c2ccccc2C(=O)OCCI)n1 | 93 nM | 12 µM (≈ 7.59 µg/mL) | 25 µM (≈ 15.8 µg/mL) | 
CCOC(=O)c1ccccc1S(=O)(=O)NC(=O)Nc1nc(Cl)cc(OC)n1 [CHLORIMURON ETHYL] | 7 nM | 2 µM (≈ 0.83 µg/mL) |  | MIC50 [4]: 19.5 µM (≈ 8.09 µg/mL); LD50 [5]: > 4000 mg/kg; LD50 [6]: > 2000 mg/kg; diameter of the inhibition zone (DIZ) [3]: 25 mm
COc1cc(I)nc(NC(=O)NS(=O)(=O)c2ccccc2C(=O)OCCO[Si](C)(C)C(C)(C)C)n1 | 13 nM | > 25 µM | > 25 µM | 
COc1cc(Cl)nc(NC(=O)NS(=O)(=O)c2ccccc2C(=O)OCCCl)n1 | 62 nM | 15 µM (≈ 6.74 µg/mL) | > 25 µM | 
COc1cc(Br)nc(NC(=O)NS(=O)(=O)c2ccccc2C(=O)OCCCl)n1 |  | 15 µM (≈ 7.41 µg/mL) | > 25 µM | 
CCOC(=O)c1cnn(C)c1S(=O)(=O)NC(=O)Nc1nc(OC)cc(OC)n1 [PYRAZOSULFURON ETHYL] | 66 nM | 62 µM (≈ 25.7 µg/mL) |  | MIC50 [4]: 41.7 µM (≈ 17.3 µg/mL)
CCOc1nc(NC)nc(NC(=O)NS(=O)(=O)c2ccccc2C(=O)OC)n1 [ETHAMETSULFURON METHYL] | 656 nM | inactive |  | MIC50 [4]: inactive
OC(Cn1cncn1)(Cn1cncn1)c1ccc(F)cc1F [FLUCONAZOLE] |  |  |  | MIC50 [7]: 0.93 µg/mL (≈ 3.04 µM)
COc1cc(Br)nc(NC(=O)NS(=O)(=O)c2ccccc2C(=O)OCCO)n1 | 27 nM | > 25 µM | > 25 µM | 
COC(=O)c1ccccc1S(=O)(=O)NC(=O)Nc1nc(Br)cc(OC)n1 | 3.8 nM | 1 µM (≈ 0.445 µg/mL) | 6.25 µM (≈ 2.78 µg/mL) | 
COc1cc(Br)nc(NC(=O)NS(=O)(=O)c2ccccc2C(=O)OCCBr)n1 | 65 nM | > 25 µM | > 25 µM | 
COC(=O)c1ccccc1S(=O)(=O)NC(=O)N(C)c1nc(C)nc(OC)n1 [TRIBENURON METHYL] | 1640 nM | inactive |  | MIC50 [4]: inactive
COc1nc(C)nc(NC(=O)NS(=O)(=O)c2ccccc2Cl)n1 [CHLORSULFURON] | 434 nM | 156 µM (≈ 55.8 µg/mL) |  | MIC50 [4]: 117 µM (≈ 41.9 µg/mL)
COc1cc(Cl)nc(NC(=O)NS(=O)(=O)c2ccccc2C(=O)OCCO)n1 | 65 nM | > 25 µM | > 25 µM | 
COC(=O)c1ccccc1CS(=O)(=O)NC(=O)Nc1nc(OC)cc(OC)n1 [BENSULFURON METHYL] | 31 nM | 62 µM (≈ 25.4 µg/mL) |  | MIC50 [4]: 20.8 µM (≈ 8.54 µg/mL)
COc1cc(Br)nc(NC(=O)NS(=O)(=O)c2ccccc2C(=O)OCCI)n1 | 270 nM | > 25 µM | > 25 µM | 
